Results from ChEMBL document CHEMBL4814000, “Discovery of β-carboline-(phenylsulfonyl)furoxan hybrids as potential anti-breast cancer agents” (Bioorg Med Chem Lett, 2021).
Activity calls are given as the source filed them. The rule behind the calls is not given here.

Assays:
MCF7 = experiment: Antiproliferative activity against human MCF7 cells assessed as reduction in cell viability incubated for 72 hrs by CCK-8 assay; assay type: functional, cell-based; details: MCF7, 72 h
Method in brief: (§1)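 CCK-8 viability assay on MCF-7 or MDA-MB-231 cells after 72 h compound exposure; IC50 taken as half inhibitory concentration, reported as mean ± SD of three independent experiments.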

MDA-MB-231 [1] = experiment: Antiproliferative activity against human MDA-MB-231 cells assessed as reduction in cell viability incubated for 72 hrs by CCK-8 assay; assay type: functional, cell-based; details: MDA-MB-231, 72 h; method in brief: as §1
MDA-MB-231 [2] = experiment: Induction of cell cycle arrest in human MDA-MB-231 cells assessed as accumulation of cells at G2/M phase at 0.15 uM after 72 hrs by propidium iodide staining based flow cytometry (reference value: 10.90 %); assay type: functional
Method in brief: (§2)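 Cell cycle: MDA-MB-231 cells held 72 h at 0, 0.15, 0.3 or 0.6 μM, harvested, PI-stained and analysed by flow cytometry for G1, S and G2/M percentages.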

MDA-MB-231 [3] = experiment: Induction of cell cycle arrest in human MDA-MB-231 cells assessed as accumulation of cells at G2/M phase at 0.3 uM after 72 hrs by propidium iodide staining based flow cytometry (reference value: 10.90 %); assay type: functional; method in brief: as §2
MDA-MB-231 [4] = experiment: Induction of cell cycle arrest in human MDA-MB-231 cells assessed as accumulation of cells at G2/M phase at 0.6 uM after 72 hrs by propidium iodide staining based flow cytometry (reference value: 10.90 %); assay type: functional; method in brief: as §2
MDA-MB-231 [5] = experiment: Induction of apoptosis in human MDA-MB-231 cells assessed as early apoptotic cells at 0.15 uM incubated for 72 hrs by annexin V-FITC staining based flow cytometry (reference value: 3.42%); assay type: functional
MDA-MB-231 [6] = experiment: Induction of apoptosis in human MDA-MB-231 cells assessed as late apoptotic cells at 0.15 uM incubated for 72 hrs by annexin V-FITC staining based flow cytometry (reference value: 1.67%); assay type: functional
MDA-MB-231 [7] = experiment: Induction of apoptosis in human MDA-MB-231 cells assessed as necrotic cells at 0.15 uM incubated for 72 hrs by annexin V-FITC staining based flow cytometry (reference value: 1.05%); assay type: functional
MDA-MB-231 [8] = experiment: Induction of apoptosis in human MDA-MB-231 cells assessed as viable cells at 0.15 uM incubated for 72 hrs by annexin V-FITC staining based flow cytometry (reference value: 93.86%); assay type: functional; details: read-out: Activity
MDA-MB-231 [9] = experiment: Induction of apoptosis in human MDA-MB-231 cells assessed as early apoptotic cells at 0.3 uM incubated for 72 hrs by annexin V-FITC staining based flow cytometry (reference value: 3.42%); assay type: functional
MDA-MB-231 [10] = experiment: Induction of apoptosis in human MDA-MB-231 cells assessed as late apoptotic cells at 0.3 uM incubated for 72 hrs by annexin V-FITC staining based flow cytometry (reference value: 1.67%); assay type: functional
MDA-MB-231 [11] = experiment: Induction of apoptosis in human MDA-MB-231 cells assessed as necrotic cells at 0.3 uM incubated for 72 hrs by annexin V-FITC staining based flow cytometry (reference value: 1.05%); assay type: functional
MDA-MB-231 [12] = experiment: Induction of apoptosis in human MDA-MB-231 cells assessed as viable cells at 0.3 uM incubated for 72 hrs by annexin V-FITC staining based flow cytometry (reference value: 93.86%); assay type: functional; details: read-out: Activity
MDA-MB-231 [13] = experiment: Induction of apoptosis in human MDA-MB-231 cells assessed as early apoptotic cells at 0.6 uM incubated for 72 hrs by annexin V-FITC staining based flow cytometry (reference value: 3.42%); assay type: functional
MDA-MB-231 [14] = experiment: Induction of apoptosis in human MDA-MB-231 cells assessed as late apoptotic cells at 0.6 uM incubated for 72 hrs by annexin V-FITC staining based flow cytometry (reference value: 1.67%); assay type: functional
MDA-MB-231 [15] = experiment: Induction of apoptosis in human MDA-MB-231 cells assessed as necrotic cells at 0.6 uM incubated for 72 hrs by annexin V-FITC staining based flow cytometry (reference value: 1.05%); assay type: functional
MDA-MB-231 [16] = experiment: Induction of apoptosis in human MDA-MB-231 cells assessed as viable cells at 0.6 uM incubated for 72 hrs by annexin V-FITC staining based flow cytometry (reference value: 93.86%); assay type: functional; details: read-out: Activity
MDA-MB-231 [17] = experiment: Induction of ROS generation in human MDA-MB-231 cells incubated for 72 hrs by DCFH-DA staining-based flow cytometric analysis relative to control; assay type: functional, cell-based; details: dose microM <=0.6, time 72.0 hrs
Method in brief: (§3)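 MDA-MB-231 cells exposed 72 h, then loaded with DCFH-DA and read on a FACScan flow cytometer as percent DCFH-DA-positive cells against DMSO-treated control; mean ± SD of three independent experiments.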

MDA-MB-231 [18] = experiment: Induction of DNA damage in human MDA-MB-231 cells assessed as reduction in head DNA measured at 0.15 to 0.6 uM after 72 hrs by neutral comet assay; assay type: functional, cell-based; details: dose 0.15-0.6 µM
Method in brief: (§4)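 Neutral comet assay for double-strand breaks in MDA-MB-231 cells incubated 72 h; head DNA%, tail DNA%, tail moment and Olive tail moment scored, the moments in arbitrary units; mean ± SD of three independent experiments, p < 0.05 versus control.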

MDA-MB-231 [19] = experiment: Induction of DNA damage in human MDA-MB-231 cells assessed as increase in tail DNA measured at 0.15 to 0.6 uM after 72 hrs by neutral comet assay; assay type: functional, cell-based; details: dose 0.15-0.6 µM; method in brief: as §4
MDA-MB-231 [20] = experiment: Induction of DNA damage in human MDA-MB-231 cells assessed as increase in tail moment measured at 0.15 to 0.6 uM after 72 hrs by neutral comet assay; assay type: functional, cell-based; details: dose 0.15-0.6 µM; method in brief: as §4
MDA-MB-231 [21] = experiment: Induction of DNA damage in human MDA-MB-231 cells assessed as increase olive tail moment measured at 0.15 to 0.6 uM after 72 hrs by neutral comet assay; assay type: functional, cell-based; details: dose 0.15-0.6 µM; method in brief: as §4
MDA-MB-231 [22] = experiment: Inhibition of cell migration in human MDA-MB-231 cells assessed as inhibition of wound healing rate measured for 24 hrs by phase contrast microscopy; assay type: functional, cell-based
Method in brief: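 Wound-healing: scratches made with pipette tips across MDA-MB-231 monolayers, then 24 h incubation at 0, 0.15, 0.3 or 0.6 μM; closure imaged by phase contrast microscopy and expressed as wound-healing rate; mean ± SD of three independent experiments.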

MDA-MB-231 [23] = experiment: Antiinvasive activity against human MDA-MB-231 cells assessed as reduction in invasion incubated for 24 hrs by crystal violet staining based transwell assay; assay type: functional, cell-based; details: dose microM <=0.6, time 24.0 hrs
Method in brief: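 Transwell: MDA-MB-231 cells seeded in chambers with 0, 0.15, 0.3 or 0.6 μM for 24 h; cells crossing stained with crystal violet, imaged and counted; mean ± SD of three independent experiments.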

MDA-MB-231 [24] = experiment: Inhibition of cell adhesion in human MDA-MB-231 cells measured for 24 hrs by phase-contrast microscope method; assay type: functional, cell-based; details: dose 0.15-0.6 µM
Method in brief: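 Adhesion: MDA-MB-231 cells incubated with 0, 0.15, 0.3 or 0.6 μM, non-adherent cells washed off with PBS, attached cells counted by phase contrast microscopy; mean ± SD of three independent experiments.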

[25] = Nitric oxide releasing activity assessed as amount of NO release measured up to 24 hrs by Griess assay; assay type: functional; details: time hrs <=24
Method in brief: (§5)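 Griess assay measuring NO released by compounds in vitro over time; values are averages of three independent experiments.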

[26] = Nitric oxide releasing activity assessed as amount of NO release measured at 3 hrs by Griess assay; assay type: functional; method in brief: as §5
MDA-MB-231 [27] = experiment: Induction of cell cycle arrest in human MDA-MB-231 cells assessed as accumulation of cells at G1 phase at 0.15 uM after 72 hrs by propidium iodide staining based flow cytometry (reference value: 51.97 %); assay type: functional; method in brief: as §2
MDA-MB-231 [28] = experiment: Induction of cell cycle arrest in human MDA-MB-231 cells assessed as accumulation of cells at G1 phase at 0.3 uM after 72 hrs by propidium iodide staining based flow cytometry (reference value: 51.97 %); assay type: functional; method in brief: as §2
MDA-MB-231 [29] = experiment: Induction of cell cycle arrest in human MDA-MB-231 cells assessed as accumulation of cells at G1 phase at 0.6 uM after 72 hrs by propidium iodide staining based flow cytometry (reference value: 51.97 %); assay type: functional; method in brief: as §2
MDA-MB-231 [30] = experiment: Induction of cell cycle arrest in human MDA-MB-231 cells assessed as accumulation of cells at S phase at 0.15 uM after 72 hrs by propidium iodide staining based flow cytometry (reference value: 37.12 %); assay type: functional; method in brief: as §2
MDA-MB-231 [31] = experiment: Induction of cell cycle arrest in human MDA-MB-231 cells assessed as accumulation of cells at S phase at 0.3 uM after 72 hrs by propidium iodide staining based flow cytometry (reference value: 37.12 %); assay type: functional; method in brief: as §2
MDA-MB-231 [32] = experiment: Induction of cell cycle arrest in human MDA-MB-231 cells assessed as accumulation of cells at S phase at 0.6 uM after 72 hrs by propidium iodide staining based flow cytometry (reference value: 37.12 %); assay type: functional; method in brief: as §2
MDA-MB-231 [33] = experiment: Induction of ROS generation in human MDA-MB-231 cells at 0.6 uM incubated for 72 hrs by DCFH-DA staining-based flow cytometric analysis (reference value: 3.04 %); assay type: functional; method in brief: as §3
MDA-MB-231 [34] = experiment: Induction of DNA damage in human MDA-MB-231 cells assessed as double-strand DNA breaks measured at 0.15 to 0.6 uM after 72 hrs by neutral comet assay; assay type: functional, cell-based; details: dose 0.15-0.6 µM; method in brief: as §4

## COc1ccc(-c2nc(C(=O)NCCCOc3no[n+]([O-])c3S(=O)(=O)c3ccccc3)cc3c2[nH]c2ccccc23)cc1
MCF7
  IC50: 890 nM
MDA-MB-231 [1]
  IC50: 620 nM
MDA-MB-231 [2]
  Activity: 13.64%
MDA-MB-231 [3]
  Activity: 19.92%
MDA-MB-231 [4]
  Activity: 23.54%
MDA-MB-231 [5]
  Activity: 8.28%
MDA-MB-231 [6]
  Activity: 4.39%
MDA-MB-231 [7]
  Activity: 3.68%
MDA-MB-231 [8]
  viability at 0.15 µM: 83.6%
MDA-MB-231 [9]
  Activity: 14.07%
MDA-MB-231 [10]
  Activity: 9.92%
MDA-MB-231 [11]
  Activity: 3.7%
MDA-MB-231 [12]
  viability at 0.3 µM: 72.3%
MDA-MB-231 [13]
  Activity: 29.88%
MDA-MB-231 [14]
  Activity: 24.3%
MDA-MB-231 [15]
  Activity: 1.61%
MDA-MB-231 [16]
  viability at 0.6 µM: 44.2%
MDA-MB-231 [17]
  Activity: Dose-Dependent Effect
MDA-MB-231 [18]
  Activity: Active
MDA-MB-231 [19]
  Activity: Active
MDA-MB-231 [20]
  Activity: Active
MDA-MB-231 [21]
  Activity: Active
MDA-MB-231 [22]
  inhibition: Dose-Dependent Effect
MDA-MB-231 [23]
  Activity: Active
MDA-MB-231 [24]
  inhibition: Dose-Dependent Effect
[25]
  Activity: Active
[26]
  Activity: 65 µM/L
MDA-MB-231 [27]
  Activity: 50.54%
MDA-MB-231 [28]
  Activity: 42.88%
MDA-MB-231 [29]
  Activity: 40.59%
MDA-MB-231 [30]
  Activity: 35.82%
MDA-MB-231 [31]
  Activity: 37.2%
MDA-MB-231 [32]
  Activity: 35.87%
MDA-MB-231 [33]
  Activity: 51.62%
MDA-MB-231 [34]
  Activity: Active
